These results are taken from ChEMBL document CHEMBL6071149, “Synthesis and photo-induced anticancer activity of new 2-phenylethenyl-1H-benzo[e]indole dyes” (Eur J Med Chem, 2024).

Data set [1] has as its system G-361. Description: Induction of ROS production in human G361 cells upto 4 uM treated for 4 hrs under dark condition by CM-H2DCFA probe based analysis. The format is functional, cell-based. An outline of the steps:
(§1)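 Cells loaded next day with 5 µM CM-H₂DCFDA for 30 min, then placed in prewarmed PBS with 5 mM glucose. Compound exposure 4 h, followed by 414 nm irradiation at 5 or 10 J/cm²; dark samples run in parallel. Fluorescence read immediately at 492/530 nm. NAC (5 mM) pretreatment for 10 min gave negative controls. RFU normalised to untreated dark control.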

Data set [2] concerns ARN-8 cell. Description: Induction of apoptosis in human ARN-8 cells-derived from human A375 cells assessed as increase in cleaved PARP-1 level upto 4 uM pretreated for 4 hrs followed by light irradiation of 10 J/cm2 at 414 nm measured after 20 hrs by Western blot analysis. The conditions noted are these: time 24.0 hrs. The format is functional, cell-based. An outline of the steps: (§2)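 Compound exposure 4 h, then 414 nm irradiation, then 20 h further incubation. Lysates made in RIPA buffer, separated by SDS-PAGE and blotted to nitrocellulose. Primary antibodies in TBS with 4 % BSA and 0.1 % Tween 20, incubated overnight. Peroxidase secondary antibody with chemiluminescent detection. GAPDH served as loading control.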
(A western blot detects proteins with antibodies after separation by electrophoresis.)

The test system of data set [3] is ARN-8 cell. The experiment in a line: Induction of oxidative stress in human ARN-8 cells-derived from human A375 cells assessed as increase in HO-1 level upto 4 uM under dark condition by immunoblot analysis. The class given is functional, cell-based.
Data set [4] deals with G-361. The experiment in a line: Induction of DNA damage in human G361 cells assessed as increase in H2AX phosphorylation at Ser139 at 0.5 to 1 uM pretreated for 4 hrs followed by light irradiation of upto 10 J/cm2 at 414 nm measured after 20 hrs by Western blot analysis. The format is functional, cell-based. The conditions noted are these: dose 0.5-1 µM, time 24.0 hrs. The method, boiled down: as §2

In data set [5] the test system is G-361. Description: Cytotoxicity against human G361 cells under dark condition measured after 24 hrs by MTT assay. As to conditions: G-361, 24 h. The class given is functional, cell-based. The method, boiled down:
(§3)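 Cells grown in phenol red-free DMEM with 10 % FBS, penicillin/streptomycin, 37 °C, 5 % CO₂. Compound added 24 h after plating and incubated 4 h. Irradiated cells received 414 nm LED light at 20 mW/cm², 10 J/cm², then were incubated 20 h or 68 h more. Dark plates were run in parallel without irradiation. MTT was added for 4 h, formazan dissolved in 10 % SDS, absorbance read at 570 nm. EC50 ± SD.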
For orientation: Tetrazolium dyes change colour on reduction, which living cells bring about.

Data set [6] has as its system ARN-8 cell. Description: Induction of ROS production in human ARN-8 cells-derived from human A375 cells upto 4 uM treated for 4 hrs under dark condition by CM-H2DCFA probe based analysis. The class given is functional. The method, boiled down:
as §1

Data set [7] can be described thus: Induction of singlet oxygen generation in aqueous solution at 5 uM at light irradiation of 10 J/cm2. The format is functional. An outline of the steps:
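Water solutions of compound mixed with SOSG, DHR123 or HPF probe, each at a final 5 µM, without cells or medium. Irradiated with blue light at 10 J/cm² and fluorescence read immediately at 490/525 nm.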

A short description of data set [8]: Cytotoxicity against human ARN-8 cells-derived from human A375 cells under dark condition measured after 72 hrs by MTT assay. The format is functional, cell-based. As to conditions: ARN-8 cell. An outline of the steps:
as §3

The nature of data set [9]: Selectivity ratio of EC50 for human ARN-8 cells-derived from human A375 cells under dark condition measured after 24 hrs by MTT assay to EC50 for human ARN-8 cells-derived from human A375 cells pretreated for 4 hrs followed by light irradiation of 10 J/cm2 at 414 nm measured after 20 hrs by MTT assay. The class given is functional, ARN-8 cell. The method, boiled down:
(§4)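 Ratio of dark EC50 to EC50 after 414 nm irradiation (10 J/cm²). MTT read-out; compound exposure 4 h before irradiation. Each dark value is paired with the matching post-irradiation incubation (20 h or 68 h).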

The test system of data set [10] is G-361. The experiment in a line: Induction of apoptosis in human G361 cells assessed as decrease in Bcl-2 level upto 4 uM pretreated for 4 hrs followed by light irradiation of 10 J/cm2 at 414 nm measured after 20 hrs by Western blot analysis. The format is functional, cell-based. The conditions noted are these: time 24.0 hrs. An outline of the steps: as §2
Data set [11] relates to ARN-8 cell. The experiment in a line: Induction of ROS production in human ARN-8 cells-derived from human A375 cells upto 4 uM pretreated for 4 hrs followed by light irradiation of 5 to 10 J/cm2 measured immediately in presence of N-acetylcysteine by CM-H2DCFA probe based analysis. The class given is functional. The method, boiled down:
as §1

The nature of data set [12]: Cytotoxicity against human ARN-8 cells-derived from human A375 cells under dark condition measured after 24 hrs by MTT assay. The format is functional, cell-based. As to conditions: ARN-8 cell. The method, boiled down:
as §3

For data set [13], the system named is ARN-8 cell. The experiment in a line: Induction of apoptosis in human ARN-8 cells-derived from human A375 cells assessed as increase in cleaved BAX level upto 4 uM pretreated for 4 hrs followed by light irradiation of 10 J/cm2 at 414 nm measured after 20 hrs by Western blot analysis. The class given is functional, cell-based. As to conditions: time 24.0 hrs. The method, boiled down: as §2

Data set [14] in a line: Selectivity ratio of EC50 for human G361 cells under dark condition measured after 24 hrs by MTT assay to EC50 for human G361 cells pretreated for 4 hrs followed by light irradiation of 10 J/cm2 at 414 nm measured after 20 hrs by MTT assay. The format is functional. The method, boiled down:
as §4

Data set [15] concerns G-361. The experiment in a line: Induction of DNA fragmentation in human G361 cells at 0.5 uM pretreated with compound followed by light irradiation of 10 J/cm2 at 414 nm by Comet assay. The format is functional, cell-based. An outline of the steps: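 G361 cells exposed at 0.5 µM and irradiated at indicated 414 nm doses. Cells trypsinized and embedded in 1 % LMP agarose on slides, lysed 1 h in buffer with 1 % Triton X. Cold electrophoresis solution for 40 min, then electrophoresis at 20 V, 350 mA for 20 min. Neutralised twice for 10 min, stained with SYBR Green 15 min. Percent DNA in comet head and tail scored.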

Data set [16] concerns G-361. The experiment in a line: Induction of apoptosis in human G361 cells assessed as decrease in Mcl-1 level upto 4 uM pretreated for 4 hrs followed by light irradiation of 10 J/cm2 at 414 nm measured after 20 hrs by Western blot analysis. The class given is functional, cell-based. The conditions noted are these: time 24.0 hrs. An outline of the steps: as §2
The test system of data set [17] is ARN-8 cell. Description: Induction of ROS production in human ARN-8 cells-derived from human A375 cells pretreated for 4 hrs followed by light irradiation of 5 to 10 J/cm2 measured immediately by CM-H2DCFA probe based analysis. The format is functional. As to conditions: dose <= 4.0 µM. An outline of the steps: as §1
Data set [18] is described as follows: Cytotoxicity against human BJ cells under dark condition measured after 72 hrs by MTT assay. The format is toxicity, cell-based. An outline of the steps: as §3
For data set [19], the system named is ARN-8 cell. The experiment in a line: Induction of cell cycle arrest in human ARN-8 cells-derived from human A375 cells assessed as cell accumulation at G2/M phase at 0.5 to 1 uM pretreated for 4 hrs followed by light irradiation of upto 10 J/cm2 at 414 nm measured after 20 hrs by flow cytometry. As to conditions: dose 0.5-1 µM, time 24.0 hrs. The class given is functional, cell-based. The method, boiled down: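 Compound exposure 4 h (0.5 or 1 µM), then irradiation at increasing blue-light doses, then 20 h further incubation. Cells stained with propidium iodide; DNA content measured by flow cytometry with a 488 nm laser. Cell-cycle and subG1 distributions analysed.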
(In general: In flow cytometry, cells or beads pass a laser one at a time.)

Data set [20] has as its system ARN-8 cell. The experiment in a line: Induction of DNA damage in human ARN-8 cells-derived from human A375 cells assessed as increase in H2AX phosphorylation at Ser139 at 0.5 to 1 uM pretreated for 4 hrs followed by light irradiation of upto 10 J/cm2 at 414 nm measured after 20 hrs by Western blot analysis. The format is functional, cell-based. As to conditions: dose 0.5-1 µM, time 24.0 hrs. The method, boiled down: as §2

The term EC50 denotes the concentration that produces a half-maximal response. Read a high EC50 as weaker potency.

Each structure is given as a SMILES string. Active and inactive are the calls of the source. The rule behind the calls is not given here.

On to `COc1ccc(/C=C/C2=Nc3ccc4ccccc4c3C2(C)C)cc1[N+](=O)[O-]`, for which the result (in the data set with G-361 [1]; in the data set with ARN-8 cell [6]; in data set [7]; with ARN-8 cell [11]) was inactive. In addition, the result in the data set on ARN-8 cell [2], in the data set with ARN-8 cell [3], in the data set with G-361 [4], in the data set on G-361 [10], in the data set with ARN-8 cell [13] and with G-361 [15] was Active. In addition, the result in the data set on G-361 [16], in the data set with ARN-8 cell [19] and in the data set with ARN-8 cell [20] was Active. Further, the EC50 in the data set on G-361 [5] came to 9 µM; in data set [8], 7.3 µM; in data set [12] it was 9.2 µM. For the same compound, the “Ratio EC50” value in data set [9] and in data set [14] was “>=15” in each case. In addition, the Activity entry in the data set on ARN-8 cell [17] is “Dose-Dependent Effect”. It took 8.3 µM to reach a half-maximal effect in [18] (EC50 at 72 h).
